Source: ChEMBL document CHEMBL1255207, “Pyrazolobenzodiazepines: part I. Synthesis and SAR of a potent class of kinase inhibitors” (Bioorg Med Chem Lett, 2010)
Each block holds one compound with its values, some of them ahead of it. Active and inactive are the calls of the source. The calls are words filed in the database; no cut-off is given here.

Legend:
SW480 [1] = experiment: Cytotoxicity against human SW480 cells by MTT assay; format: functional, cell-based
Procedure, shortened: (§1)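 Antiproliferative IC50 was measured in human tumor lines: H460a (lung), HCT116, RKO and SW480 (colon), and MDA-MB435 (breast). Values are the mean of duplicate wells.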

[2] = target: Cyclin-dependent kinase 2/cyclin E (Homo sapiens, UniProt P24941); experiment: Inhibition of CDK2-cyclin E; format: protein-complex assay
Procedure, shortened: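 CDK2 was paired with cyclin E1. IC50 came from at least two replicates at each concentration.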

[3] = target: CDK4-cyclin D1 (Homo sapiens); experiment: Inhibition of CDK4-cyclin D1
[4] = test system: CDK1-cyclin B (Homo sapiens); experiment: Inhibition of CDK1-cyclin B
LOX = experiment: Antitumor activity against human LOX cells xenografted in mouse assessed as inhibition of tumor growth administered as po bid for 20 days; format: functional, organism-based
A549 = experiment: Antitumor activity against human A549 cells xenografted in mouse assessed as inhibition of tumor growth administered as po bid for 20 days; format: functional, organism-based
Mus musculus [5] = experiment: Toxicity in human SW480 cells xenografted mouse assessed as mortality at 0.78 to 3.125 mg/kg, po bid for 20 days; format: organism-based; design: dose 0.78-3.125 mg/kg, route oral; settings: in vivo, 480 h
Procedure, shortened: (§2)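 SW480 tumour-bearing nude mice were dosed by oral gavage (0.2 ml/animal) at 3.125, 1.56 or 0.78 mg/kg b.i.d. for 20 days, against a vehicle b.i.d. group. Animals were watched for drug-related toxicity, with body weight and tumour growth followed over days after tumour cell implant.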

MDA-MB-435 = experiment: Cytotoxicity against human MDA-MB-435 cells by MTT assay; format: functional, cell-based; procedure, shortened: as §1
NCI-H460 [6] = experiment: Cytotoxicity against human H460a cells by MTT assay; format: functional, cell-based; procedure, shortened: as §1
[7] = target: Proto-oncogene tyrosine-protein kinase Src (Homo sapiens, UniProt P12931); experiment: Inhibition of Src
Proto-oncogene tyrosine-protein kinase Src, sequence (P12931 2-536 limits assumed): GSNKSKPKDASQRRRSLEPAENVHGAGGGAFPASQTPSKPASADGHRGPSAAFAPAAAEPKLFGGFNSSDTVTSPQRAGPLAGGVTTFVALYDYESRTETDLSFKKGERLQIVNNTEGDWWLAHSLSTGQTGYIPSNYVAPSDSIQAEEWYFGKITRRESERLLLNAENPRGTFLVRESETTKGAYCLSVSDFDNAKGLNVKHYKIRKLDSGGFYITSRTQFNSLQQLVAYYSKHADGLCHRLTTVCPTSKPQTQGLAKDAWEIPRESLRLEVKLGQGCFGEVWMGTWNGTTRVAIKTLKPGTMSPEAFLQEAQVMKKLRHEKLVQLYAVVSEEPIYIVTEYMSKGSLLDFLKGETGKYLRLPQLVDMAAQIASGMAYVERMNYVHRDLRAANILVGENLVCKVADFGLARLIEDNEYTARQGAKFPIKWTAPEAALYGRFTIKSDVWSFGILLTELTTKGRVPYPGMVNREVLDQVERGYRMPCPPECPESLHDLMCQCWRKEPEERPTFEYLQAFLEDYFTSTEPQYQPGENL

[8] = target: Epidermal growth factor receptor (Homo sapiens, UniProt P00533); experiment: Inhibition of EGFR
Epidermal growth factor receptor, sequence (P00533 whole entry): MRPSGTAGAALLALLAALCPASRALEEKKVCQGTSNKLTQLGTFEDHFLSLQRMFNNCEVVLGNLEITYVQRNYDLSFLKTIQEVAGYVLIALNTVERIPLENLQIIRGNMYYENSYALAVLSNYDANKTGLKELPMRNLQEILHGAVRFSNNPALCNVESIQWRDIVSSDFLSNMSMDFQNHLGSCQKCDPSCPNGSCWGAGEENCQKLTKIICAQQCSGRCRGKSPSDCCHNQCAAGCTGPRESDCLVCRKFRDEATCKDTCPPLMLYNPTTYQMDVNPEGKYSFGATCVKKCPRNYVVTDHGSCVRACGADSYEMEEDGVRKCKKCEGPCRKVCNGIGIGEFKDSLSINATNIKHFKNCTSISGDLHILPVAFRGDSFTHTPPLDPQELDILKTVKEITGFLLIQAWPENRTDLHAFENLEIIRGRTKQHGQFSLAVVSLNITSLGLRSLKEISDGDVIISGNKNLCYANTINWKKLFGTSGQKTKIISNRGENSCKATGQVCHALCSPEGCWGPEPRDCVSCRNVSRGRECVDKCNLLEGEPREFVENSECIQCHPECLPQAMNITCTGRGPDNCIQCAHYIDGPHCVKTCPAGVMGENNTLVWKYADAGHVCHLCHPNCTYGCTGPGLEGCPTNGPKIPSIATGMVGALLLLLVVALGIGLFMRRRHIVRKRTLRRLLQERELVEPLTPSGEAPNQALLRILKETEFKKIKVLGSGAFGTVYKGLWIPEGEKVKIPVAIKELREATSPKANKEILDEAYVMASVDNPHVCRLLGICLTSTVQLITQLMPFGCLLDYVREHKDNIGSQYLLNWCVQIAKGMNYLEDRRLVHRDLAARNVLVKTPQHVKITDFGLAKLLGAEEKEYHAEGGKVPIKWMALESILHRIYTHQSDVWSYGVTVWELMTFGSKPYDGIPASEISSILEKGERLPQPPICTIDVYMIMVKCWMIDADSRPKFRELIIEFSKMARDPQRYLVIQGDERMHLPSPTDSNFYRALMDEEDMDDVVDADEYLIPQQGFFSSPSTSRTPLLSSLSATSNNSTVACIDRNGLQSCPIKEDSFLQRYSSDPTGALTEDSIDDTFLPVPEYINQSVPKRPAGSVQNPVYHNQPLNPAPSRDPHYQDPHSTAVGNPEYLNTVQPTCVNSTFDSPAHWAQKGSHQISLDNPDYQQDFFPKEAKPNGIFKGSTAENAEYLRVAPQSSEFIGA

Mus musculus [9] = experiment: Toxicity in human SW480 cells xenografted mouse assessed as body weight gain at 0.78 to 3.125 mg/kg, po bid for 20 days; format: organism-based; design: dose 0.78-3.125 mg/kg, route oral; settings: in vivo, 480 h
Procedure, shortened: (§3)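 SW480 tumor-bearing nude mice dosed per os by gavage (0.2 ml/animal) twice daily for 20 days at 3.125, 1.56 and 0.78 mg/kg, with vehicle b.i.d. control. Tumor growth was followed over days post-implant and expressed as %T/C and % inhibition, with p values. Body weight change was tracked over the study.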

SW480 [10] = experiment: Antitumor activity against human SW480 cells xenografted in mouse assessed as inhibition of tumor growth at 1.56 mg/kg, po bid for 20 days; format: functional; settings: SW480, 480 h; procedure, shortened: as §3
Mus musculus [11] = experiment: Toxicity in human SW480 cells xenografted mouse assessed as overt signs at 0.78 to 3.125 mg/kg, po bid for 20 days; format: organism-based; design: dose 0.78-3.125 mg/kg, route oral; settings: in vivo, 480 h; procedure, shortened: as §2
SW480 [12] = experiment: Antitumor activity against human SW480 cells xenografted in mouse assessed as inhibition of tumor growth at 3.125 mg/kg, po bid for 20 days; format: functional; settings: SW480, 480 h; procedure, shortened: as §3
LoVo = experiment: Antitumor activity against human LoVo cells xenografted in mouse assessed as inhibition of tumor growth administered as po bid for 20 days; format: functional, organism-based
[13] = Inhibition of PDGFR
Focal adhesion kinase 1 = Focal adhesion kinase 1 (Homo sapiens, UniProt Q05397); experiment: Inhibition of FAK
Focal adhesion kinase 1, sequence (Q05397 whole entry): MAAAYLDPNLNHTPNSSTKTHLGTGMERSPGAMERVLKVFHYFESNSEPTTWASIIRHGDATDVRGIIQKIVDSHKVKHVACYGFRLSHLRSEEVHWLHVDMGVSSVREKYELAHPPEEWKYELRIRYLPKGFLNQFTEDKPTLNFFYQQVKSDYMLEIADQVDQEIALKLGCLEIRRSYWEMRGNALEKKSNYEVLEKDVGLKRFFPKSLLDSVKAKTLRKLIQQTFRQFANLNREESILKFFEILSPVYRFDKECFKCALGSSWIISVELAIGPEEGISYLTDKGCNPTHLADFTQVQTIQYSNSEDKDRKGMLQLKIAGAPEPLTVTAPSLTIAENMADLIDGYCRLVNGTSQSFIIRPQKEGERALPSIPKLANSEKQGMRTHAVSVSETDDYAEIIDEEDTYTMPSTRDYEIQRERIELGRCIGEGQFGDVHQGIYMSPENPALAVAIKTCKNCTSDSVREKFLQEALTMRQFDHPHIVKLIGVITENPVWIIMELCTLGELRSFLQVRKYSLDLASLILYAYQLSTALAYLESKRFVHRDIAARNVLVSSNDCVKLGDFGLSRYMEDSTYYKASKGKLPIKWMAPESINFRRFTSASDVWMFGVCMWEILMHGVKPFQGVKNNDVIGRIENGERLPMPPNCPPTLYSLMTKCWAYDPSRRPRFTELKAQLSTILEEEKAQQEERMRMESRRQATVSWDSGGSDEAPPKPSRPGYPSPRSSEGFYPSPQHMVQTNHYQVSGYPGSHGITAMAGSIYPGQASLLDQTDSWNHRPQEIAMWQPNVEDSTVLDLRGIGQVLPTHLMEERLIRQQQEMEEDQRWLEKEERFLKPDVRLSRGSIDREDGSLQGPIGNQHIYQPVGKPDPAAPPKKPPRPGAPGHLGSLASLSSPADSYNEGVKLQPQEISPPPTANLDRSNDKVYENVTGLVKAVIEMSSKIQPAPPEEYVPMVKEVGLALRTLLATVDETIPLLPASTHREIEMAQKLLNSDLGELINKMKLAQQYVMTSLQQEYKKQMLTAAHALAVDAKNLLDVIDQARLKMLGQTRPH

NCI-H460 [14] = experiment: Antitumor activity against human H460 cells xenografted in mouse assessed as inhibition of tumor growth administered as po bid for 20 days; format: functional, organism-based
[15] = Inhibition of FGFR
HCT-116 = experiment: Cytotoxicity against human HCT116 cells by MTT assay; format: functional, cell-based; procedure, shortened: as §1
[16] = target: Vascular endothelial growth factor receptor 2 (Homo sapiens, UniProt P35968); experiment: Inhibition of KDR
Vascular endothelial growth factor receptor 2, sequence (P35968 whole entry): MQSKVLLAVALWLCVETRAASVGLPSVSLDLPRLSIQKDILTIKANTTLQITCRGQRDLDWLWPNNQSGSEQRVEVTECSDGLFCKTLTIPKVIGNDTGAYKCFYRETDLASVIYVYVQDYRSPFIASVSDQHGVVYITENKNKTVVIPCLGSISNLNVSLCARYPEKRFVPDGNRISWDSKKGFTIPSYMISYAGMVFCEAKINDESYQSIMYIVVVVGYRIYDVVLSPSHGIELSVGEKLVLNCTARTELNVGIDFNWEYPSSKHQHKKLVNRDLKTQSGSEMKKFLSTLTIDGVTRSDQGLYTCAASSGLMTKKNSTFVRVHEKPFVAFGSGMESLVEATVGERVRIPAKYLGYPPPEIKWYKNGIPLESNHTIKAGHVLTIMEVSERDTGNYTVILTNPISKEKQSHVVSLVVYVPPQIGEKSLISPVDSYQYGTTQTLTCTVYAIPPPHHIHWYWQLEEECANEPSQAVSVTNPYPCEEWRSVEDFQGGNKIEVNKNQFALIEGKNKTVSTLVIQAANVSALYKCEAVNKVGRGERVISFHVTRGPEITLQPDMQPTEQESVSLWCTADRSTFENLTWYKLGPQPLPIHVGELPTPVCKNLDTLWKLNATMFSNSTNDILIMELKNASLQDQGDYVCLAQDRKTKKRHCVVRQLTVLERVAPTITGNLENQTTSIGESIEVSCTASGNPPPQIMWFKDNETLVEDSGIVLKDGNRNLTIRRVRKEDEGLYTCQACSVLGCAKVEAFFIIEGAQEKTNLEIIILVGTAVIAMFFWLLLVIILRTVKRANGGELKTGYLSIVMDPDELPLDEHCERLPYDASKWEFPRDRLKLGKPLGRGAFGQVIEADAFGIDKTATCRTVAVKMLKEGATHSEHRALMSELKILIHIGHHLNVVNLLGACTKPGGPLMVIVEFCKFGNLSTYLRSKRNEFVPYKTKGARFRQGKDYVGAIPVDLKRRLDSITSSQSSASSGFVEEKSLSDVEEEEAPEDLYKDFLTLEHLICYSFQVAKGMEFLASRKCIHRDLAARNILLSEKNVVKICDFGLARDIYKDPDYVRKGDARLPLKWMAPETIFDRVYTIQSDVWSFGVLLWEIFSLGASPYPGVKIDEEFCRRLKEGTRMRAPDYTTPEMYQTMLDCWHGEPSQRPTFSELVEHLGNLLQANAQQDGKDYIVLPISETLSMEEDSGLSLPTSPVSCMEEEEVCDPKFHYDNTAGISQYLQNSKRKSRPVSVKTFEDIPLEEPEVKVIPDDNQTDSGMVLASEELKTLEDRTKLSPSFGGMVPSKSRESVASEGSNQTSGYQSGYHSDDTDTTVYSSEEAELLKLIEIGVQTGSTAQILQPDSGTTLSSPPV

RKO = experiment: Cytotoxicity against human RKO cells by MTT assay; format: functional, cell-based; procedure, shortened: as §1
[17] = target: CDK4-cyclin D1 (Homo sapiens); experiment: Inhibition of CDK4/Cyclin D1
[18] = target: CDK1-cyclin A1 (Homo sapiens); experiment: Inhibition of CDK1-cyclin A1

IC50 [2]: 105 nM
SMILES: Cc1[nH]nc2c1N=C(c1ccccc1Cl)c1ccccc1N2
IC50 (SW480 [1]): 3800 nM

IC50 [2]: 64 nM
SMILES: Cc1[nH]nc2c1N=C(c1ccccc1F)c1ccccc1N2
IC50 (SW480 [1]): 400 nM

IC50 [2]: 258 nM
SMILES: NC(=O)c1[nH]nc2c1N=C(c1ccccc1Cl)c1cc([N+](=O)[O-])ccc1N2

IC50 [2]: 238 nM
SMILES: O=[N+]([O-])c1ccc2c(c1)C(c1ccccc1Cl)=Nc1c(n[nH]c1CO)N2
IC50 (SW480 [1]): 240 nM

IC50 [3]: > 30000 nM | IC50 [4]: 10000 nM | IC50 [2]: 2000 nM
SMILES: Nc1n[nH]c2nc(-c3cccs3)cc(C(F)(F)F)c12
IC50 (SW480 [1]): 6000 nM

IC50 [2]: 10 nM
SMILES: CC(C)c1[nH]nc2c1N=C(c1ccccc1Cl)c1cc([N+](=O)[O-])ccc1N2
IC50 (SW480 [1]): 640 nM

SMILES: Nc1ccc2c(c1)C(c1ccccc1Cl)=Nc1c[nH]nc1N2
inhibition (LOX): Active | inhibition (A549): Active | Activity (Mus musculus [5]): Non-toxic | IC50 (SW480 [1]): 500 nM | IC50 (MDA-MB-435): 950 nM | IC50 (NCI-H460 [6]): 1070 nM | IC50 [7]: 1840 nM | IC50 [8]: 989 nM | Activity (Mus musculus [9]): 9% | inhibition in vivo at 1.56 mg/kg (SW480 [10]): 70% | Activity (Mus musculus [11]): Non-toxic | inhibition in vivo at 3.125 mg/kg (SW480 [12]): 93% | inhibition (LoVo): Active | IC50 [2]: 88 nM | IC50 [13]: 15 nM | IC50 (Focal adhesion kinase 1): 150 nM | inhibition (NCI-H460 [14]): Active | IC50 [15]: 50 nM | IC50 (HCT-116): 1020 nM | IC50 [16]: 34 nM | IC50 (RKO): 310 nM

IC50 [2]: 210 nM
SMILES: O=[N+]([O-])c1ccc2c(c1)C(c1ccccc1Cl)=Nc1c(n[nH]c1-c1ccccc1)N2
IC50 (SW480 [1]): 18000 nM

SMILES: N#Cc1ccc2c(c1)C(c1ccccc1F)=Nc1c[nH]nc1N2
IC50 (SW480 [1]): 110 nM | IC50 [17]: 520 nM | IC50 [7]: 5400 nM | IC50 [8]: 10900 nM | IC50 [18]: 139 nM | IC50 [2]: 16 nM | IC50 [13]: 51 nM | IC50 (Focal adhesion kinase 1): 1200 nM | IC50 [15]: 67 nM | IC50 [16]: 39 nM

IC50 [2]: 93 nM
SMILES: Cc1[nH]nc2c1N=C(c1ccccc1)c1cc(F)ccc1N2
IC50 (SW480 [1]): 2200 nM

IC50 [2]: 40 nM
SMILES: Cc1[nH]nc2c1N=C(c1ccccc1F)c1cc(F)ccc1N2
IC50 (SW480 [1]): 700 nM

IC50 [2]: 5000 nM
SMILES: O=[N+]([O-])c1ccc2c(c1)C(c1ccccc1Cl)=Nc1c(n[nH]c1CCc1ccccc1)N2
IC50 (SW480 [1]): 15000 nM

IC50 [2]: 115 nM
SMILES: Cc1[nH]nc2c1N=C(c1ccccc1)c1ccccc1N2
IC50 (SW480 [1]): 1500 nM

IC50 [2]: 232 nM
SMILES: O=[N+]([O-])c1ccc2c(c1)C(c1ccccc1Cl)=Nc1c(n[nH]c1C(F)(F)F)N2

IC50 [2]: 20 nM
SMILES: O=[N+]([O-])c1ccc2c(c1)C(c1ccccc1Cl)=Nc1c(n[nH]c1-c1ccc[nH]1)N2
IC50 (SW480 [1]): 5300 nM

IC50 [7]: 930 nM | IC50 [8]: 726 nM | IC50 [2]: 38 nM | IC50 [13]: 23 nM | IC50 (Focal adhesion kinase 1): 180 nM | IC50 [15]: 45 nM | IC50 [16]: 33 nM
SMILES: CC(=O)Nc1ccc2c(c1)C(c1ccccc1Cl)=Nc1c[nH]nc1N2
IC50 (SW480 [1]): 700 nM | IC50 (MDA-MB-435): 794 nM | IC50 (NCI-H460 [6]): 550 nM | IC50 (HCT-116): 460 nM | IC50 (RKO): 793 nM

IC50 [7]: > 60000 nM | IC50 [8]: > 10000 nM | IC50 [2]: 35 nM | IC50 [13]: 83 nM | IC50 (Focal adhesion kinase 1): 6900 nM | IC50 [15]: 100 nM | IC50 [16]: 72 nM
SMILES: Cc1[nH]nc2c1N=C(c1ccccc1Cl)c1cc([N+](=O)[O-])ccc1N2
IC50 (SW480 [1]): 160 nM

IC50 [2]: 300 nM
SMILES: O=[N+]([O-])c1ccc2c(c1)C(c1ccccc1Cl)=Nc1c(n[nH]c1-c1cccnc1)N2
IC50 (SW480 [1]): 26000 nM

IC50 [2]: 50 nM
SMILES: O=[N+]([O-])c1ccc2c(c1)C(c1ccccc1Cl)=Nc1c(n[nH]c1-c1ccncc1)N2
IC50 (SW480 [1]): 12000 nM

IC50 [3]: 10000 nM | IC50 [4]: 500 nM | IC50 [2]: 70 nM
SMILES: O=[N+]([O-])c1ccc2c(c1)C(c1ccccc1Cl)=Nc1c[nH]nc1N2
IC50 (SW480 [1]): 6000 nM
